In ChEMBL document CHEMBL4007497, “Development of Potent and Selective Antagonists for the UTP-Activated P2Y4 Receptor” (J Med Chem, 2017):
pIC50: −log10 of the molar value. Where “and” joins values, the source holds several entries; their conditions need not be identical. Identical values can stand only once.

Key:
P2Y purinoceptor 4 [1] = biological target: T1, P2Y purinoceptor 4 (Homo sapiens, UniProt P51582); assay: Antagonist activity at human P2Y4 receptor transfected in human 1321N1 cells assessed as inhibition of UTP-activated intracellular calcium mobilization preincubated for 30 mins followed by UTP addition by fluo-4-dye based fluorescence assay; assay type: functional, cell-based
T1 sequence (P51582 whole entry): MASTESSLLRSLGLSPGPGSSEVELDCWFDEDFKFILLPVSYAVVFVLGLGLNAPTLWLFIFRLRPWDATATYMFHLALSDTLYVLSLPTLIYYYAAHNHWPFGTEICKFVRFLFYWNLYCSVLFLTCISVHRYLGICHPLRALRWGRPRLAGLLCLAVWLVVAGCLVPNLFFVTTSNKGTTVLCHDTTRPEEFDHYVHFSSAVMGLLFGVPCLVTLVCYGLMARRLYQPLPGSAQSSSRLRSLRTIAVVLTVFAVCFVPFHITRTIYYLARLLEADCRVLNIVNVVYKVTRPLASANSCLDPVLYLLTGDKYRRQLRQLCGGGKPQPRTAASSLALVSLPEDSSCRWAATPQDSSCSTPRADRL
In short: (§1)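 1321N1 astrocytoma cells stably expressing the human P2Y subtype, grown in DMEM with 10 % FCS and 200 μg/mL G418 at 37 °C. Plated 50,000 cells/well about 24 h before testing. Cells loaded with fluo-4 AM for 1 h, then placed in HBSS and preincubated 30 min with compound. Agonist was injected at about EC80: ADP 500 nM (P2Y1), UTP 500 nM (P2Y2, P2Y4), UDP 750 nM (P2Y6). Fluorescence read at ex 488/em 525 nm. At least three independent experiments in duplicate. IC50 obtained by nonlinear regression.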

P2Y purinoceptor 1 = P2Y purinoceptor 1 (Homo sapiens, UniProt P47900); assay: Antagonist activity at human P2Y1 receptor transfected in human 1321N1 cells assessed as inhibition of ADP-activated intracellular calcium mobilization preincubated for 30 mins followed by ADP addition by fluo-4-dye based fluorescence assay; assay type: functional, cell-based; in short: as §1
Sequence of P2Y purinoceptor 1 (P47900 whole entry): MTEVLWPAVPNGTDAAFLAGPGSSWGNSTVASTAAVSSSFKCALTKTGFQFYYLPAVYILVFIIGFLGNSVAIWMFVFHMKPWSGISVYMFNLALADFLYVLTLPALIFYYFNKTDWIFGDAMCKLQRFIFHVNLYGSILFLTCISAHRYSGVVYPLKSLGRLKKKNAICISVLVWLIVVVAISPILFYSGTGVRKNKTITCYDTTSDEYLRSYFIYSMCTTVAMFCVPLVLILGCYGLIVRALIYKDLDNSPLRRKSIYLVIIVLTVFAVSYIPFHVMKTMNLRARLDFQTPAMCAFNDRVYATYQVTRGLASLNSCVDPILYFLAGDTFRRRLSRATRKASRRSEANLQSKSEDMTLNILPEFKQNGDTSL

P2Y purinoceptor 2 = P2Y purinoceptor 2 (Homo sapiens, UniProt P41231); assay: Antagonist activity at human P2Y2 receptor transfected in human 1321N1 cells assessed as inhibition of UTP-activated intracellular calcium mobilization preincubated for 30 mins followed by UTP addition by fluo-4-dye based fluorescence assay; assay type: functional, cell-based; in short: as §1
Sequence of P2Y purinoceptor 2 (P41231 whole entry): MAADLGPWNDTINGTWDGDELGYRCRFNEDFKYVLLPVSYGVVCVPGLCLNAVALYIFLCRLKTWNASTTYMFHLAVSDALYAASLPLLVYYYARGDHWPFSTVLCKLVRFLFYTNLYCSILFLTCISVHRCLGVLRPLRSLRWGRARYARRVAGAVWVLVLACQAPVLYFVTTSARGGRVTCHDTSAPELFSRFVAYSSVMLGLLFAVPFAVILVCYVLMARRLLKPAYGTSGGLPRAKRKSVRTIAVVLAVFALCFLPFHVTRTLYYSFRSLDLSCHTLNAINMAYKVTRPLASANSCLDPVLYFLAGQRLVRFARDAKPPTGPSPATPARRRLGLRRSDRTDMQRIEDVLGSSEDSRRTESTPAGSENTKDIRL

P2Y purinoceptor 6 = P2Y purinoceptor 6 (Homo sapiens, UniProt Q15077); assay: Antagonist activity at human P2Y6 receptor transfected in human 1321N1 cells assessed as inhibition of UDP-activated intracellular calcium mobilization preincubated for 30 mins followed by UDP addition by fluo-4-dye based fluorescence assay; assay type: functional, cell-based; in short: as §1
Sequence of P2Y purinoceptor 6 (Q15077 whole entry): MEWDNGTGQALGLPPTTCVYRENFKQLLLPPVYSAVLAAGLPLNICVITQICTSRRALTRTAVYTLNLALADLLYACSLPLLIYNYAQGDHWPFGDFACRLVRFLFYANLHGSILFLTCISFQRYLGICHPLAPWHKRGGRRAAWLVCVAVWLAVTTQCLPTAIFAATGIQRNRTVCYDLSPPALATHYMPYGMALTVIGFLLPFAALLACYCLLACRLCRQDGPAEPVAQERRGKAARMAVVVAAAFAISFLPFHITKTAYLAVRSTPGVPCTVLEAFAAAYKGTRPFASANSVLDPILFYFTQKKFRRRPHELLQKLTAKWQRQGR

P2Y purinoceptor 12 = P2Y purinoceptor 12 (Homo sapiens, UniProt Q9H244); assay: Antagonist activity at human P2Y12 receptor expressed in CHO cells assessed as inhibition of 2-MeSADP-induced beta-arrestin translocation preincubated for 30 mins followed by 2-MeSADP addition measured after 90 mins by luminescence-based topcount method; assay type: cell-based
Sequence of P2Y purinoceptor 12 (Q9H244 whole entry): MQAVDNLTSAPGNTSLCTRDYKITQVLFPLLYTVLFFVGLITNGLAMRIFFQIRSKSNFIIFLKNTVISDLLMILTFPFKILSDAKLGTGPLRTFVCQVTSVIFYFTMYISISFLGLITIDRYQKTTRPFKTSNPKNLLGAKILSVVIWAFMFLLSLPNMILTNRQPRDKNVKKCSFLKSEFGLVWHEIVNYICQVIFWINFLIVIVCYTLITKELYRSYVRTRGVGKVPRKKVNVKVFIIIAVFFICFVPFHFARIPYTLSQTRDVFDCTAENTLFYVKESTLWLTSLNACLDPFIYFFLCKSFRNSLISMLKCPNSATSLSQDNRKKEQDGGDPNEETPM

P2Y purinoceptor 4 [2] = biological target: T1, P2Y purinoceptor 4; assay: Antagonist activity at human P2Y4 receptor transfected in human 1321N1 cells assessed as inhibition of UTP-activated intracellular calcium mobilization at 30 uM preincubated for 30 mins followed by UTP addition by fluo-4-dye based fluorescence assay; assay type: functional, cell-based
P2Y purinoceptor 4 [3] = biological target: T1, P2Y purinoceptor 4; assay: Antagonist activity at human P2Y4 receptor transfected in human 1321N1 cells assessed as inhibition of UTP-activated intracellular calcium mobilization at 100 uM preincubated for 30 mins followed by UTP addition by fluo-4-dye based fluorescence assay; assay type: functional, cell-based

| SMILES | pIC50 (P2Y purinoceptor 4 [1]) | further results |
| --- | --- | --- |
| Nc1c(S(=O)(=O)O)cc(Nc2ccc(Nc3ccccc3)cc2)c2c1C(=O)c1ccccc1C2=O | 5.72 | – |
| Nc1c(S(=O)(=O)O)cc(Nc2ccc(F)cc2)c2c1C(=O)c1ccccc1C2=O | 5.39 | – |
| Cc1cc(Nc2cc(S(=O)(=O)O)c(N)c3c2C(=O)c2ccccc2C3=O)ccc1Cl | 5.78 | – |
| CCc1ccccc1Nc1cc(S(=O)(=O)O)c(N)c2c1C(=O)c1ccccc1C2=O | 5.45 | – |
| Nc1c(S(=O)(=O)O)cc(Nc2ccc(Oc3ccc(Br)cc3)cc2)c2c1C(=O)c1ccccc1C2=O | 5.75 | – |
| Nc1c(S(=O)(=O)O)cc(Nc2ccccc2)c2c1C(=O)c1ccccc1C2=O [ACID BLUE 25] | 5.51 to 5.71 | pIC50 (P2Y purinoceptor 1): 4.75; pIC50 (P2Y purinoceptor 2): 4.77; pIC50 (P2Y purinoceptor 6): 5.55; pIC50 (P2Y purinoceptor 12): 5.51 |
| Nc1c(S(=O)(=O)O)cc(NCCc2ccccc2)c2c1C(=O)c1ccccc1C2=O | 5.14 | – |
| Nc1c(S(=O)(=O)O)cc(Nc2cccc(C(=O)O)c2)c2c1C(=O)c1ccccc1C2=O | 4.63 | – |
| CCCc1cccc(Nc2cc(S(=O)(=O)O)c(N)c3c2C(=O)c2ccccc2C3=O)c1 | 5.52 | – |
| Cc1ccc(Sc2ccc(Nc3cc(S(=O)(=O)O)c(N)c4c3C(=O)c3ccccc3C4=O)cc2)cc1C | 6.32 | pIC50 (P2Y purinoceptor 1): 5.34; pIC50 (P2Y purinoceptor 2): 4.99; pIC50 (P2Y purinoceptor 6): 5.36; pIC50 (P2Y purinoceptor 12): 5.63 |
| Cc1ccc(Nc2cc(S(=O)(=O)O)c(N)c3c2C(=O)c2ccccc2C3=O)c(C)c1 | 5.45 | – |
| Nc1c(S(=O)(=O)O)cc(Nc2ccc(Oc3ccc(F)cc3)cc2)c2c1C(=O)c1ccccc1C2=O | 5.77 | – |
| Cc1ccc(C)c(Sc2ccc(Nc3cc(S(=O)(=O)O)c(N)c4c3C(=O)c3ccccc3C4=O)cc2)c1 | 6.40 | pIC50 (P2Y purinoceptor 1): 5.57; pIC50 (P2Y purinoceptor 2): 5.19; pIC50 (P2Y purinoceptor 6): 5.57; pIC50 (P2Y purinoceptor 12): 5.53 |
| Nc1c(S(=O)(=O)O)cc(Nc2ccc([N+](=O)[O-])cc2C(=O)O)c2c1C(=O)c1ccccc1C2=O | < 4.52 | inhibition (P2Y purinoceptor 4 [2]): 30% |
| COc1cc(Nc2cc(S(=O)(=O)O)c(N)c3c2C(=O)c2ccccc2C3=O)ccc1Cl | 5.47 | – |
| COc1ccc(Nc2cc(S(=O)(=O)O)c(N)c3c2C(=O)c2ccccc2C3=O)cc1OC | 5.30 | – |
| Nc1c(S(=O)(=O)O)cc(Nc2cccc(Br)c2)c2c1C(=O)c1ccccc1C2=O | 5.16 | – |
| COc1cccc(Nc2cc(S(=O)(=O)O)c(N)c3c2C(=O)c2ccccc2C3=O)c1 [listing 1 of 3 here] | < 5.00 | – |
| Nc1c(S(=O)(=O)O)cc(Nc2cccc(F)c2)c2c1C(=O)c1ccccc1C2=O | 5.86 | – |
| Cc1cc(Cl)ccc1Nc1cc(S(=O)(=O)O)c(N)c2c1C(=O)c1ccccc1C2=O | 5.66 | – |
| Cc1cc(Nc2ccc(F)cc2C(=O)O)c2c(c1N)C(=O)c1ccccc1C2=O | 4.00 | inhibition (P2Y purinoceptor 4 [3]): 57% |

| SMILES | pIC50 (P2Y purinoceptor 4 [1]) | further results |
| --- | --- | --- |
| Nc1c(S(=O)(=O)O)cc(Nc2ccc(Oc3ccc(Cl)cc3)cc2)c2c1C(=O)c1ccccc1C2=O | 6.43 | – |
| Nc1c(S(=O)(=O)O)cc(Nc2ccc(Sc3ccccc3)cc2)c2c1C(=O)c1ccccc1C2=O | 5.93 | – |
| COc1ccccc1Nc1cc(S(=O)(=O)O)c(N)c2c1C(=O)c1ccccc1C2=O | 5.40 | – |
| Nc1c(S(=O)(=O)O)cc(Nc2ccc(F)cc2C(=O)O)c2c1C(=O)c1ccccc1C2=O [listing 1 of 3 here] | < 4.00 | – |
| COc1cccc(Nc2cc(C)c(N)c3c2C(=O)c2ccccc2C3=O)c1 | < 4.52 | inhibition (P2Y purinoceptor 4 [2]): 38% |
| Cc1cccc(Nc2cc(S(=O)(=O)O)c(N)c3c2C(=O)c2ccccc2C3=O)c1C | 5.58 | – |
| COc1cccc(Nc2cc(S(=O)(=O)O)c(N)c3c2C(=O)c2ccccc2C3=O)c1 [listing 2 of 3 here] | – | inhibition (P2Y purinoceptor 4 [2]): 77% |
| Nc1c(S(=O)(=O)O)cc(NCc2ccccc2)c2c1C(=O)c1ccccc1C2=O | 4.84 | – |
| Nc1c(S(=O)(=O)O)cc(Nc2ccc(Oc3ccccc3)cc2)c2c1C(=O)c1ccccc1C2=O | 5.71 | – |
| COc1cccc(Nc2cc(S(=O)(=O)O)c(N)c3c2C(=O)c2ccccc2C3=O)c1 [listing 3 of 3 here] | 5.77 | – |
| COc1cc(Nc2cc(S(=O)(=O)O)c(N)c3c2C(=O)c2ccccc2C3=O)ccc1C | 5.38 | – |
| Nc1c(S(=O)(=O)O)cc(Nc2cccc(F)c2C(=O)O)c2c1C(=O)c1ccccc1C2=O | < 4.00 | inhibition (P2Y purinoceptor 4 [3]): 10% |
| Nc1c(S(=O)(=O)O)cc(Nc2cccc3ccccc23)c2c1C(=O)c1ccccc1C2=O | 5.13 | – |
| CCc1ccc(Nc2cc(S(=O)(=O)O)c(N)c3c2C(=O)c2ccccc2C3=O)cc1 | 5.49 | – |
| Cc1ccc(Nc2cc(S(=O)(=O)O)c(N)c3c2C(=O)c2ccccc2C3=O)cc1 | 5.55 | – |
| Cc1cc(C)cc(Nc2cc(S(=O)(=O)O)c(N)c3c2C(=O)c2ccccc2C3=O)c1 | 5.19 | – |
| Cc1ccc(C)c(Nc2cc(S(=O)(=O)O)c(N)c3c2C(=O)c2ccccc2C3=O)c1 | 4.95 | – |
| Nc1c(S(=O)(=O)O)cc(Nc2ccc(Cl)cc2)c2c1C(=O)c1ccccc1C2=O | 5.52 | – |
| Nc1c(S(=O)(=O)O)cc(Nc2cccc(Cl)c2)c2c1C(=O)c1ccccc1C2=O | 5.63 | – |
| Nc1c(S(=O)(=O)O)cc(Nc2ccc(F)cc2C(=O)O)c2c1C(=O)c1ccccc1C2=O [listing 2 of 3 here] | – | inhibition (P2Y purinoceptor 4 [3]): 17% and 25% |
| Nc1c(S(=O)(=O)O)cc(Nc2ccc(Cc3ccccc3)cc2)c2c1C(=O)c1ccccc1C2=O | 5.46 | – |

| SMILES | pIC50 (P2Y purinoceptor 4 [1]) | further results |
| --- | --- | --- |
| Nc1c(S(=O)(=O)O)cc(Nc2ccc(O)cc2)c2c1C(=O)c1ccccc1C2=O | 5.50 | – |
| COc1cc(Nc2cc(S(=O)(=O)O)c(N)c3c2C(=O)c2ccccc2C3=O)cc(OC)c1 | 5.03 | – |
| Nc1c(S(=O)(=O)O)cc(Nc2ccccc2Cl)c2c1C(=O)c1ccccc1C2=O | 5.03 | – |
| Cc1cccc(Nc2cc(S(=O)(=O)O)c(N)c3c2C(=O)c2ccccc2C3=O)c1 | 5.65 | – |
| Nc1c(S(=O)(=O)O)cc(Nc2ccc(Br)cc2)c2c1C(=O)c1ccccc1C2=O | 5.48 | – |
| Nc1c(S(=O)(=O)O)cc(Nc2ccccc2C(=O)O)c2c1C(=O)c1ccccc1C2=O | 5.21 | – |
| Nc1c(S(=O)(=O)O)cc(Nc2ccc(O)cc2C(=O)O)c2c1C(=O)c1ccccc1C2=O | 4.68 | – |
| Nc1c(S(=O)(=O)O)cc(Nc2cc(Cl)ccc2C(=O)O)c2c1C(=O)c1ccccc1C2=O | 5.56 | – |
| Nc1c(S(=O)(=O)O)cc(Nc2ccc(C(=O)O)cc2)c2c1C(=O)c1ccccc1C2=O | 4.52 | inhibition (P2Y purinoceptor 4 [2]): 57% |
| Cc1ccccc1Nc1cc(S(=O)(=O)O)c(N)c2c1C(=O)c1ccccc1C2=O | 5.46 | – |
| Nc1c(S(=O)(=O)O)cc(Nc2ccc(Nc3nc(Cl)nc(Nc4ccc(S(=O)(=O)O)cc4)n3)c(S(=O)(=O)O)c2)c2c1C(=O)c1ccccc1C2=O | 6.20 | – |
| Nc1c(S(=O)(=O)O)cc(Nc2ccc(Nc3nc(Cl)nc(Nc4cccc(S(=O)(=O)O)c4)n3)c(S(=O)(=O)O)c2)c2c1C(=O)c1ccccc1C2=O [RB 2] | 5.94 | – |
| O=C1c2ccccc2C(=O)c2c(Nc3cccc(F)c3)cc(S(=O)(=O)O)cc21 | 4.52 | – |
| Nc1c(S(=O)(=O)O)cc(Nc2cc(F)cc(F)c2)c2c1C(=O)c1ccccc1C2=O | 4.90 | – |
| Nc1c(S(=O)(=O)O)cc(Nc2ccc(F)cc2C(=O)O)c2c1C(=O)c1ccccc1C2=O [listing 3 of 3 here] | < 4.00 | – |
| Cc1cc(Nc2cc(S(=O)(=O)O)c(N)c3c2C(=O)c2ccccc2C3=O)ccc1O | 6.13 | pIC50 (P2Y purinoceptor 1): 5.12; pIC50 (P2Y purinoceptor 2): 4.79; pIC50 (P2Y purinoceptor 6): 5.32; pIC50 (P2Y purinoceptor 12): 7.22 |
| Nc1c(S(=O)(=O)O)cc(Nc2ccc(Br)cc2C(=O)O)c2c1C(=O)c1ccccc1C2=O | < 4.00 | inhibition (P2Y purinoceptor 4 [2]): 30% |
| Cc1cc(Nc2cccc(F)c2)c2c(c1N)C(=O)c1ccccc1C2=O | < 4.52 | inhibition (P2Y purinoceptor 4 [2]): -4% |
| CCc1cccc(Nc2cc(S(=O)(=O)O)c(N)c3c2C(=O)c2ccccc2C3=O)c1 | 5.82 | – |
| COc1cc(Nc2cc(S(=O)(=O)O)c(N)c3c2C(=O)c2ccccc2C3=O)ccc1F | 5.81 | – |
| COc1ccc(Nc2cc(S(=O)(=O)O)c(N)c3c2C(=O)c2ccccc2C3=O)cc1 | 5.59 | – |
